Assays:
[1] = Prediction of human PK for AZ2; settings: predicted
[2] = PK studies in the rat; type: in vivo; settings: Sprague Dawley, plasma, intravenous, 1 mg·kg^−1
Summary of the method: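 Male Sprague Dawley rats were given test compound at 1 mg·kg−1 IV or 3 mg·kg−1 orally; dose was set by syringe weight difference. Serial tail-vein blood was taken from 2 to 1440 min and centrifuged at 4°C. Plasma was stored at −20°C and then quantified by LC–MS/MS against calibration curves in control rat plasma. Parameters were derived by non-compartmental analysis.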

[3] = Plasma protein binding by equilibrium dialysis, human plasma; type: in vitro ADME; settings: 10 μM, 18 h at 37°C, mean, n of at least 3
Summary of the method: (§1)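 Test compound at 10 μM final was added to plasma and dialysed against buffer across a 5 kD membrane in a rotating unit for 18 h at 37°C. Buffer and plasma-side aliquots were quenched in methanol and measured by LC–MS/MS. Free fraction is the mean of at least three studies.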

[4] = tested on: NSP activity; test: Pharmacokinetic/pharmacodynamic modelling of NSP activity in rat; type: in vivo
Summary of the method: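 Rat NSP activity time courses were fitted with an indirect response model: production rate kin scaled by uninhibited DPP1 fraction 1 − C/(IC50 + C), loss rate kout, baseline taken as 100%. IC50 was the in vitro cell potency corrected for plasma protein binding. Exposure was simulated with a one-compartment PK model. kout was fitted to blood data from the onset study and bone marrow data from the recovery study.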

[5] = Plasma protein binding by equilibrium dialysis, rat plasma; type: in vitro ADME; settings: 10 μM, 18 h at 37°C, mean, n of at least 3
Summary of the method: as §1

[6] = tested on: cathepsin G (CatG); test: Onset studies: CatG activity in rat blood and bone marrow lysates; type: in vivo; settings: two onset studies, small assay window
Summary of the method: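 Male Sprague Dawley rats (200–400 g) were dosed orally twice daily, 3.6 mg·kg−1 in the morning and 10.7 mg·kg−1 8 h later, for 5–14 days (onset 1) or 1–8 days (onset 2). Vehicle was 0.1 M citrate buffer, pH 3.0. Blood and femoral marrow cells were lysed at 10^8 cells mL−1 in Triton X-100 buffer. Lysates were incubated 15 min, then given N-succinyl-Ala-Ala-Pro-Phe-pNA and read by absorbance at 405 nm for 90–120 min. Initial rate was taken from the linear range.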

[7] = tested on: neutrophil elastase (NE); test: Onset studies: NE activity in rat blood and bone marrow lysates; type: in vivo; settings: onset 1 (14 day study), bone marrow
Summary of the method: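 Rats were dosed orally twice daily with test compound, 3.6 mg·kg−1 and then 10.7 mg·kg−1 8 h later, against citrate buffer pH 3.0 vehicle. Onset 1 ran 5, 8, 10, 12 or 14 days. Femurs were taken under isoflurane 2 h after the last dose. Marrow leukocytes were lysed on ice at 10^8 cells mL−1. Lysates received Methoxysuccinyl-Ala-Ala-Pro-Val-AMC and were read by fluorescence (ex 350–380, em 450–460 nm) for up to 60 min. Initial rate came from the linear range.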

[8] = tested on: proteinase 3 (PR3); test: Onset studies: PR3 activity in rat blood and bone marrow lysates; type: in vivo; settings: onset 1 (14 day study), bone marrow
Summary of the method: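 Male Sprague Dawley rats received test compound orally twice daily, 3.6 and 10.7 mg·kg−1 8 h apart, for up to 14 days. Vehicle was citrate buffer pH 3.0. Blood and femoral marrow lysates (10^8 cells mL−1, Triton X-100) were incubated 15 min, then given the 5-FAM/QXL520 quenched peptide substrate. Fluorescence (ex 320–490, em 405–520 nm) was followed up to 60 min. Initial rate came from the linear portion.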

[9] = molecular target: DPP1 (Homo sapiens, UniProt P53634); test: DPP1 activity cell assay; type: cell-based; settings: read-out: DPP1 IC50, corrected for PPB; in vitro potency corrected for rat PPB

| Compound | CL [1] | clearance [2] | PPB (%free) [3] | maximum reduction in protease activity in bone marrow ([4]; recovery study) | PPB (%free) [5] | effect on CatG activity [6] | days of treatment to reach maximum reduction in NE activity [7] | days of treatment to reach maximum reduction in PR3 activity [8] | maximum reduction in protease activity in blood ([4]; onset studies) | IC50 [9] |
| --- | --- | --- | --- | --- | --- | --- | --- | --- | --- | --- |
| N#Cc1ccc(-c2ccc(C[C@@H](C#N)NC(=O)C3(N)CCOCC3)cc2)cc1 [AZ2, (S)‐4‐amino‐N‐(1‐cyano‐2‐(4′‐cyanobiphenyl‐4‐yl)ethyl)tetrahydro‐2H‐pyran‐4‐carboxamide] | 3.4 L/h | 1.67 mL/min | 9.1 %free | 90% | 11 %free |  |  |  |  |  |
| N#Cc1ccc(-c2ccc(C[C@@H](C#N)NC(=O)[C@@H]3CCCCN3)cc2)cc1 [AZ1, (S)‐N‐((S)‐1‐cyano‐2‐(4′‐cyanobiphenyl‐4‐yl)ethyl)piperidine‐2‐carboxamide] |  | 6.67 mL/min |  |  | 4.1 %free | lack of effect | 8 days | 8 days | about 75% | 140 nM |

From publication PMC4945769 (British Journal of Pharmacology, 2016)
